Reference: ChEMBL document CHEMBL4613320, “Artemisinin Derivatives with Antimelanoma Activity Show Inhibitory Effect against Human DNA Topoisomerase 1” (ACS Med Chem Lett, 2020)
Active and inactive are the calls of the source. The rule behind the calls is not given here.

Columns and labels:
[1] = test system: RPMI-7951; test: Cytotoxicity against human RPMI7951 cells assessed as reduction in cell viability measured after 24 hrs by MTT assay; assay type: functional, cell-based; details: RPMI-7951, 24 h
[2] = Cytotoxicity against human C3PV cells assessed as reduction in cell viability measured after 24 hrs by MTT assay; assay type: cell-based
[3] = test system: SK-MEL-24; test: Cytotoxicity against human SK-MEL-24 cells assessed as reduction in cell viability measured after 24 hrs by MTT assay; assay type: functional, cell-based; details: SK-MEL-24, 24 h
[4] = molecular target: T1, DNA topoisomerase 1 (Homo sapiens) (UniProt P11387); test: Inhibition of human TOP1B expressed in Saccharomyces cerevisiae EKY3 lacking top1 assessed as reduction in yeast cell growth at 1 to 30 uM
T1 sequence (whole entry): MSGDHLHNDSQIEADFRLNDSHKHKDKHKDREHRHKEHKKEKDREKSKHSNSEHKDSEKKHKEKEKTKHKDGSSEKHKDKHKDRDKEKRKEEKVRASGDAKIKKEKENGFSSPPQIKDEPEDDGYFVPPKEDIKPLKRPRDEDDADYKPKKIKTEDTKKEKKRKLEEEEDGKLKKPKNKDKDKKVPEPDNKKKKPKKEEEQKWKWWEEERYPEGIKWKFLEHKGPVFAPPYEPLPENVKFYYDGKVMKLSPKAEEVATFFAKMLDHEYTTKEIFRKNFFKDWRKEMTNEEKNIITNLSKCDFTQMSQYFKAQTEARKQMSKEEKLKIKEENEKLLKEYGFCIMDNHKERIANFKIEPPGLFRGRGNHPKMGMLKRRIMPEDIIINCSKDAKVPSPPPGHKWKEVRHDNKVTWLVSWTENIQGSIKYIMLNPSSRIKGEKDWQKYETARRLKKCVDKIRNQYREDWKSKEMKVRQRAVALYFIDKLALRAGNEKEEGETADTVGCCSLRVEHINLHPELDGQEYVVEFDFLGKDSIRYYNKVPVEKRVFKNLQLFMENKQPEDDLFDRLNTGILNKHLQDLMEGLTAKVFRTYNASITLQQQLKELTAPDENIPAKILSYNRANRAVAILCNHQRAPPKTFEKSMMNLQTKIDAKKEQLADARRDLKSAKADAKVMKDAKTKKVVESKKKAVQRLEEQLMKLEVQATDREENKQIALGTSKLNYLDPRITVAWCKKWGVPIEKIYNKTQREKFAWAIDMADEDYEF
Summary of the method: (§1)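 Wild-type human Top1 overexpressed from plasmids under the Gal-1–10 promoter in S. cerevisiae EKY3, which lacks the endogenous enzyme. Yeast growth sensitivity scored across compound concentrations. Controls were untreated cells and DMSO vehicle.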

[5] = species on record: Homo sapiens; test: Inhibition of human TOP1B G363C mutant expressed in Saccharomyces cerevisiae EKY3 lacking top1 assessed as reduction in yeast growth at 1 to 30 uM
Summary of the method: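 Human Top1 G363C mutant (glycine 363 to cysteine, camptothecin-resistant) expressed from plasmids under the Gal-1–10 promoter in S. cerevisiae EKY3, which lacks the endogenous enzyme. Yeast growth sensitivity read at a range of compound concentrations. Controls were untreated cells and DMSO vehicle.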

[6] = molecular target: T1, DNA topoisomerase 1 (Homo sapiens); test: Inhibition of human TOP1B expressed in Saccharomyces cerevisiae EKY3 lacking top1 assessed as reduction in yeast cell growth at 10 uM; summary of the method: as §1
[7] = molecular target: T1, DNA topoisomerase 1 (Homo sapiens); test: Inhibition of human TOP1B-medaited negatively supercoiled pBlue-Script KSII(+) DNA relaxation at 0.3 to 30 uM by ethidium bromide staining based gel electrophoresis method
[8] = molecular target: T1, DNA topoisomerase 1 (Homo sapiens); test: Inhibition of human TOP1B expressed in Saccharomyces cerevisiae EKY3 lacking top1 assessed as reduction in yeast cell growth at 30 uM; summary of the method: as §1
[9] = molecular target: T1, DNA topoisomerase 1 (Homo sapiens); test: Inhibition of human TOP1B expressed in Saccharomyces cerevisiae EKY3 lacking top1 assessed as induction of cell cycle defect at 30 uM measured after 24 hrs
[10] = molecular target: T1, DNA topoisomerase 1 (Homo sapiens); test: Inhibition of human TOP1B expressed in Saccharomyces cerevisiae EKY3 lacking top1 assessed as reduction in yeast growth at 3 uM; summary of the method: as §1
[11] = molecular target: T1, DNA topoisomerase 1 (Homo sapiens); test: Inhibition of human TOP1B-medaited negatively supercoiled pBlue-Script KSII(+) DNA relaxation at 300 nM by ethidium bromide staining based gel electrophoresis method

Compound | IC50 [1] | IC50 [2] | IC50 [3] | inhibition [7] | also measured
CCc1c2c(nc3ccc(O)cc13)-c1cc3c(c(=O)n1C2)COC(=O)[C@]3(O)CC [7-ETHYL-10-HYDROXYCAMPTOTHECIN] | 260 nM | 510 nM | 480 nM | – | –
C[C@@H]1CC[C@H]2[C@@H](C)C(=O)O[C@@H]3O[C@@]4(C)CC[C@@H]1[C@]32OO4 | – | – | – | – | inhibition [4]: inactive
C[C@H]1[C@H](OC(=O)CCC(=O)Oc2ccc(CCO)cc2)O[C@@H]2O[C@]3(C)CC[C@H]4[C@H](C)CC[C@@H]1[C@@]24OO3 | – | – | – | Active | inhibition [5]: inactive; inhibition [6]: Active
COc1cc(/C=C/C(=O)CC(=O)/C=C/c2ccc(OC(=O)CCC(=O)O[C@@H]3O[C@@H]4O[C@]5(C)CC[C@H]6[C@H](C)CC[C@@H]([C@H]3C)[C@@]46OO5)c(OC)c2)ccc1O | – | – | – | Active | inhibition [8]: Active
C[C@H]1[C@H](O)O[C@@H]2O[C@@]3(C)CC[C@H]4[C@H](C)CC[C@@H]1[C@@]24OO3 | – | – | – | – | inhibition [8]: inactive
C[C@H]1[C@H](OC(=O)CCC(=O)OCCc2ccc(O)cc2)O[C@@H]2O[C@]3(C)CC[C@H]4[C@H](C)CC[C@@H]1[C@@]24OO3 | – | – | – | Active | inhibition [5]: inactive; inhibition [6]: Active; inhibition [9]: Active
COc1cc(/C=C/C(=O)CC(=O)/C=C/c2ccc(OC(=O)CCC(=O)O[C@@H]3O[C@@H]4O[C@]5(C)CC[C@H]6[C@H](C)CC[C@@H]([C@H]3C)[C@@]46OO5)cc2)ccc1OC(=O)CCC(=O)O[C@@H]1O[C@@H]2O[C@]3(C)CC[C@H]4[C@H](C)CC[C@@H]([C@H]1C)[C@@]24OO3 | – | – | – | – | inhibition [4]: inactive
CC(=O)O[C@H]1C(=O)[C@@]2(C)[C@H]([C@H](OC(=O)c3ccccc3)[C@]3(O)C[C@H](OC(=O)[C@H](O)[C@@H](NC(=O)c4ccccc4)c4ccccc4)C(C)=C1C3(C)C)[C@]1(OC(C)=O)CO[C@@H]1C[C@@H]2O [PACLITAXEL] | 13 nM | 78900 nM | 4730 nM | – | –
CC[C@@]1(OC(=O)CCC(=O)O[C@@H]2O[C@@H]3O[C@]4(C)CC[C@H]5[C@H](C)CC[C@@H]([C@H]2C)[C@@]35OO4)C(=O)OCc2c1cc1n(c2=O)Cc2cc3ccccc3nc2-1 | 17300 nM | 300 nM | 850 nM | Active | inhibition [4]: Active
C[C@H]1[C@H](OC(=O)CCC(=O)O)O[C@@H]2O[C@@]3(C)CC[C@H]4[C@H](C)CC[C@@H]1[C@@]24OO3 | – | – | – | Active | inhibition [8]: inactive
CCc1c2c(nc3ccc(OC(=O)CCC(=O)O[C@@H]4O[C@@H]5O[C@]6(C)CC[C@H]7[C@H](C)CC[C@@H]([C@H]4C)[C@@]57OO6)cc13)-c1cc3c(c(=O)n1C2)COC(=O)[C@]3(O)CC | 50 nM | 3200 nM | 320 nM | – | inhibition [5]: Active; inhibition [10]: Active; inhibition [11]: Active
CC[C@@]1(O)C(=O)OCc2c1cc1n(c2=O)Cc2cc3ccccc3nc2-1 [CAMPTOTHECIN] | 220 nM | 450 nM | 460 nM | – | –
C[C@H]1[C@H](OCCc2ccc(O)cc2)O[C@@H]2O[C@]3(C)CC[C@H]4[C@H](C)CC[C@@H]1[C@@]24OO3 | – | – | – | – | inhibition [8]: Active
C=C(C)[C@H]1CC=C(COC(=O)CCC(=O)O[C@@H]2O[C@@H]3O[C@@]4(C)CC[C@H]5[C@H](C)CC[C@@H]([C@H]2C)[C@@]35OO4)CC1 | – | – | – | – | inhibition [4]: inactive
